According to ChEMBL document CHEMBL3286377, “Microwave-assisted synthesis of C-8 aryl and heteroaryl inosines and determination of their inhibitory activities against Plasmodium falciparum purine nucleoside phosphorylase” (Eur J Med Chem, 2014):
Calls of active or inactive are those of the source. No cut-off for these calls is given here.

Assays:
[1] = system: Human alphaherpesvirus 1; experiment: Antiviral activity against Herpes simplex virus type 1 KOS assessed as inhibition of virus-induced cytopathicity at 100 uM by cell-based assay; type: functional, organism-based
In short: (§1)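 Confluent HEL, Vero, HeLa or MDCK monolayers were infected with 100 CCID50 of virus in the presence of varying compound concentrations. Activity is expressed as EC50, the concentration that halves virus-induced cytopathicity.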

[2] = system: Sindbis virus; experiment: Antiviral activity against Sindbis virus assessed as inhibition of virus-induced cytopathicity at 100 uM by cell-based assay; type: functional, organism-based; in short: as §1
[3] = system: Vesicular stomatitis virus; experiment: Antiviral activity against Vesicular stomatitis virus assessed as inhibition of virus-induced cytopathicity at 100 uM by cell-based assay; type: functional, organism-based
In short: (§2)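 Confluent HEL, Vero, HeLa or MDCK monolayers were infected with 100 CCID50 of virus in the presence of varying compound concentrations, with 100 µM the level assessed. Cytopathic effect was recorded once it was complete in untreated infected controls. EC50 is the concentration reducing virus-induced cytopathicity by 50%.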

[4] = Hydrolytic stability of the compound in phosphate buffer at 50 uM at pH 7.4 up to 24 hrs by HPLC analysis; type: physicochemical; settings: pH 7.4, 24 h
In short: (§3)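 A 5 mM DMSO stock was diluted to 50 µM final in phosphate (pH 7.4), citrate (pH 5.0) or trifluoroacetate (pH 1.2) buffer and incubated at 37 °C. Aliquots taken at 0, 0.5, 1, 4 and 24 h were analysed by reverse-phase HPLC. The mobile phase ran from 10 to 100% acetonitrile against water with 0.05% TFA over 20 min, at 1.0 mL/min.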

[5] = system: Influenza A virus; experiment: Antiviral activity against Influenza A virus H1N1 assessed as inhibition of virus-induced cytopathicity at 100 uM by cell-based assay; type: functional, organism-based
In short: (§4)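 Inhibition of virus-induced cytopathicity in confluent cell monolayers (HEL, Vero, HeLa or MDCK cells), tested at varying compound concentrations with 100 µM the level assessed. Cytopathicity was scored once it was complete in untreated virus-infected controls. Activity is expressed as EC50, the concentration reducing virus-induced cytopathicity by 50%.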

[6] = system: Plasmodium falciparum; experiment: Inhibition of Plasmodium falciparum PNP expressed in Escherichia coli BL21(DE3) using inosine as substrate at 200 uM by spectrophotometric analysis
[7] = system: CCRF-CEM; experiment: Cytotoxicity against human CEM cells up to 100 uM; type: cell-based
[8] = system: HEL; experiment: Cytotoxicity against HEL up to 100 uM; type: cell-based; settings: human
[9] = system: Vaccinia virus; experiment: Antiviral activity against Vaccinia virus Lederle assessed as inhibition of virus-induced cytopathicity at 100 uM by cell-based assay; type: functional, organism-based; settings: Orthopoxvirus vaccinia; in short: as §2
[10] = Half life of the compound in trifluoroacetate buffer at 50 uM at pH 1.2 by HPLC analysis; type: physicochemical; in short: as §3
[11] = system: Coxsackievirus B4; experiment: Antiviral activity against Coxsackievirus B4 assessed as inhibition of virus-induced cytopathicity at 100 uM by cell-based assay; type: functional, organism-based; in short: as §1
[12] = system: Respiratory syncytial virus; experiment: Antiviral activity against Respiratory syncytial virus Long assessed as inhibition of virus-induced cytopathicity at 100 uM by cell-based assay; type: functional, organism-based; in short: as §1
[13] = Hydrolytic stability of the compound in citrate buffer at 50 uM at pH 5 up to 24 hrs by HPLC analysis; type: physicochemical; settings: pH 5, 24 h; in short: as §3
[14] = system: Influenza B virus; experiment: Antiviral activity against Influenza B virus assessed as inhibition of virus-induced cytopathicity at 100 uM by cell-based assay; type: functional, organism-based; in short: as §4
[15] = system: Mammalian orthoreovirus 1; experiment: Antiviral activity against Reovirus 1 assessed as inhibition of virus-induced cytopathicity at 100 uM by cell-based assay; type: functional; in short: as §1
[16] = system: Vero; experiment: Cytotoxicity against African green monkey Vero cells up to 100 uM; type: cell-based; settings: chlorocebus sabaeus
[17] = system: Human alphaherpesvirus 1; experiment: Antiviral activity against thymidine kinase-deficient ACV-resistant Herpes simplex virus type 1 KOS assessed as inhibition of virus-induced cytopathicity at 100 uM by cell-based assay; type: functional, organism-based; in short: as §2
[18] = system: HeLa; experiment: Cytotoxicity against human HeLa cells up to 100 uM; type: cell-based
[19] = system: Human alphaherpesvirus 2; experiment: Antiviral activity against Herpes simplex virus type 2 G assessed as inhibition of virus-induced cytopathicity at 100 uM by cell-based assay; type: functional, organism-based; settings: strain G; in short: as §1
[20] = system: Human respirovirus 3; experiment: Antiviral activity against Parainfluenza virus 3 assessed as inhibition of virus-induced cytopathicity at 100 uM by cell-based assay; type: functional, organism-based; in short: as §1
[21] = system: Punta Toro virus; experiment: Antiviral activity against Punta Toro virus assessed as inhibition of virus-induced cytopathicity at 100 uM by cell-based assay; type: functional, organism-based; in short: as §1
[22] = system: Human alphaherpesvirus 2; experiment: Antiviral activity against Herpes simplex virus type 2 Lyons assessed as inhibition of virus-induced cytopathicity at 100 uM by cell-based assay; type: functional, organism-based; in short: as §1
[23] = system: MDCK; experiment: Cytotoxicity against MDCK cells up to 100 uM; type: cell-based, Canis lupus familiaris; settings: dog
[24] = system: Influenza A virus H3N2; experiment: Antiviral activity against Influenza A virus H3N2 assessed as inhibition of virus-induced cytopathicity at 100 uM by cell-based assay; type: functional, organism-based; in short: as §4
[25] = system: Mesomycoplasma hyorhinis; experiment: Inhibition of Mycoplasma hyorhinis PNP-mediated inosine hydrolysis assessed as residual activity at 250 uM after 1 hr by RP-HPLC analysis relative to control
In short: (§5)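 Enzyme levels were 20 nM for E. coli and M. hyorhinis PNP and 6 nM for human PNP, in buffer of 50 mM MOPS, 0.2 mM EDTA and 200 mM potassium phosphate, pH 6.5, at 37 °C. Compound (250 µM) and inosine (100 µM) were incubated 60 min. Conversion to hypoxanthine was measured by RP-18 HPLC using an NaH2PO4/heptanesulfonate (pH 3.2) to acetonitrile gradient.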

[26] = system: Escherichia coli; experiment: Inhibition of Escherichia coli PNP-mediated inosine hydrolysis assessed as residual activity at 250 uM after 1 hr by RP-HPLC analysis relative to control; in short: as §5
[27] = Inhibition of Plasmodium falciparum PNP expressed in Escherichia coli BL21(DE3) using inosine as substrate by spectrophotometric analysis; settings: read-out: Ki
In short: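 Recombinant PfPNP (His-vector, E. coli BL21(DE3), 1 mM IPTG, 37 °C, 4 h) was assayed at 25 nM. The mix held 50 mM KH2PO4 pH 7.5, 60 mU xanthine oxidase and 25 µM inosine, at 25 °C. Uric acid formation was followed at 293 nm. Rates were measured at five or more inhibitor concentrations.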

[28] = target: T1, Purine nucleoside phosphorylase (Homo sapiens) (UniProt P00491); experiment: Inhibition of human PNP-mediated inosine hydrolysis assessed as residual activity at 250 uM after 1 hr by RP-HPLC analysis relative to control; in short: as §5
T1 sequence (whole entry): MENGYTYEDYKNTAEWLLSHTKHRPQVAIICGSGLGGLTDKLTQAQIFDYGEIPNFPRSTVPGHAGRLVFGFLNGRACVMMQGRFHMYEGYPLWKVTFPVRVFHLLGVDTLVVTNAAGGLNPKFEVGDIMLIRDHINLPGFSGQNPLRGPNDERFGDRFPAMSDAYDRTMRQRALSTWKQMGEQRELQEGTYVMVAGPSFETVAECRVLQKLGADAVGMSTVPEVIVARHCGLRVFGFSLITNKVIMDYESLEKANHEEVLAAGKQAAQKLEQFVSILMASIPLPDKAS

[29] = system: Plasmodium falciparum; experiment: Antiplasmodial activity against chloroquine-sensitive Plasmodium falciparum 3D7 assessed as growth inhibition at 25 uM; type: functional, organism-based
In short: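 Intraerythrocytic-stage growth assay against the chloroquine-sensitive P. falciparum 3D7 strain. Compounds were tested at a single level of 25 µM, with chloroquine run in the same assay as reference.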

| Compound | Activity [1] | Activity [2] | Activity [3] | Stability [4] | Activity [5] | Activity [7] | Activity [8] | Activity [9] | half-life at 50 µM [10] [h] | Activity [11] | Activity [12] | Stability [13] | Activity [14] | Activity [15] | Activity [16] | Activity [17] | Activity [18] | Activity [19] | Activity [20] | Activity [21] | other results |
| --- | --- | --- | --- | --- | --- | --- | --- | --- | --- | --- | --- | --- | --- | --- | --- | --- | --- | --- | --- | --- | --- |
| COc1ccc(-c2nc3c(=O)[nH]cnc3n2[C@@H]2O[C@H](CO)[C@@H](O)[C@H]2O)cc1 | inactive | inactive | inactive | Stable | inactive | Non-toxic | Non-toxic | inactive | 5 | inactive | inactive | Stable | inactive | inactive | Non-toxic | inactive | Non-toxic | inactive | inactive | inactive | inhibition [6]: inactive; Activity [22]: inactive; Activity [23]: Non-toxic; Activity [24]: inactive |
| O=c1[nH]cnc2c1nc(-c1cccnc1)n2[C@@H]1O[C@H](CO)[C@@H](O)[C@H]1O | inactive | inactive | inactive | Stable | inactive | Non-toxic | Non-toxic | inactive | 15 | inactive | inactive | Stable | inactive | inactive | Non-toxic | inactive | Non-toxic | inactive | inactive | inactive | inhibition [6]: inactive; Activity [22]: inactive; Activity [23]: Non-toxic; Activity [24]: inactive |
| O=c1[nH]cnc2c1nc(-c1cccc(C(F)(F)F)c1)n2[C@@H]1O[C@H](CO)[C@@H](O)[C@H]1O | inactive | inactive | inactive | Stable | inactive | Non-toxic | Non-toxic | inactive | 5 | inactive | inactive | Stable | inactive | inactive | Non-toxic | inactive | Non-toxic | inactive | inactive | inactive | Activity [25]: 96%; Activity [26]: 96%; Ki [27]: 5.33 µM; Activity [22]: inactive; Activity [23]: Non-toxic; Activity [24]: inactive; Activity [28]: 96%; growth inhibition (GI) [29]: inactive |
